Among the data in ChEMBL document CHEMBL1146783, “Conformationally restricted analogs of deoxynegamycin” (Bioorg Med Chem Lett, 2004) are MIC and ED50 values, retold here.

SMILES strings stand for the structures. Values after ≈ are worked out from the molar mass of the structure shown.

Format in all cases: functional
For assay [1], the system named is Staphylococcus aureus. In words: Minimum inhibitory concentration (MIC) against Staphylococcus aureus […]; Inactive. The gist of the method: (§1)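 Broth microdilution in Mueller–Hinton broth supplemented with 50% human serum; inoculum 5 × 10⁵ cfu/mL.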
The test system of assay [2] is Klebsiella pneumoniae. In words: Minimum inhibitory concentration (MIC) against Klebsiella pneumoniae ATCC 13882; Inactive. The gist of the method: as §1
Assay [3] deals with Enterobacter cloacae. The experiment in a line: Minimum inhibitory concentration (MIC) against Enterobacter cloacae ATCC 35030; Inactive. The gist of the method: as §1
In assay [4] the test system is Escherichia coli. In words: Minimum inhibitory concentration (MIC) against Escherichia coli MG1655 tolC; Inactive. The gist of the method: as §1
The test system of assay [5] is Escherichia coli. The experiment in a line: Minimum inhibitory concentration (MIC) against Escherichia coli MG1655; Inactive. The gist of the method: as §1
In assay [6] the test system is Pseudomonas aeruginosa. In words: Minimum inhibitory concentration (MIC) against Pseudomonas aeruginosa PA01; Inactive. The gist of the method: as §1
Assay [7] concerns Escherichia coli. In words: Minimum inhibitory concentration (MIC) against Escherichia coli ATCC 25922; Inactive. In short, it runs like this:
as §1

Assay [8] concerns Streptococcus pneumoniae. The experiment in a line: Minimum inhibitory concentration (MIC) against Streptococcus pneumoniae 1005; Inactive. The gist of the method:
as §1

In assay [9] the test system is Escherichia coli. The experiment in a line: Minimum inhibitory concentration (MIC) against Escherichia coli MG1655 tolC. In short, it runs like this: as §1
Assay [10] has as its system Enterobacter cloacae. In words: Minimum inhibitory concentration (MIC) against Enterobacter cloacae ATCC 35030. The gist of the method: as §1
In assay [11] the test system is Staphylococcus aureus. The experiment in a line: Minimum inhibitory concentration (MIC) against Staphylococcus aureus ATCC 25293. In short, it runs like this:
as §1

In assay [12] the test system is Klebsiella pneumoniae. In words: Minimum inhibitory concentration (MIC) against Klebsiella pneumoniae ATCC 13882. The gist of the method:
as §1

Assay [13] has as its system Pseudomonas aeruginosa. The experiment in a line: Minimum inhibitory concentration (MIC) against Pseudomonas aeruginosa PA01. In short, it runs like this: as §1
Assay [14] deals with Escherichia coli. In words: Minimum inhibitory concentration (MIC) against Escherichia coli ATCC 25922. The gist of the method:
as §1

Assay [15] deals with Escherichia coli. The experiment in a line: Minimum inhibitory concentration (MIC) against Escherichia coli MG1655. The gist of the method: as §1
The subject of assay [16] is Streptococcus pneumoniae. In words: Minimum inhibitory concentration (MIC) against Streptococcus pneumoniae 1005. The gist of the method:
as §1

For assay [17], the species on record is Mus musculus. The experiment in a line: Compound was evaluated for its efficacy in an Escherichia coli murine septicemia model. In short, it runs like this:
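Mice infected intraperitoneally with about 1 × 10⁵ cfu of E. coli ATCC25922; compound given intravenously at 1 and 5 h post-infection.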

[18] abbreviates: Escherichia coli, MG1655, read-out: MIC.
The mark [19] stands for this setting: Enterobacter cloacae, ATCC 35030, read-out: MIC.
The mark [20] stands for this setting: Staphylococcus aureus, ATCC 25293, read-out: MIC.
Setting [21] is: Klebsiella pneumoniae, ATCC 13882, read-out: MIC.
Where [22] appears, read: Pseudomonas aeruginosa, read-out: MIC.
[23] abbreviates: Escherichia coli, ATCC 25922, read-out: MIC.
The mark [24] stands for this setting: Escherichia coli, read-out: MIC.

As a reminder, the MIC is the smallest concentration in the dilution series that meets the test's criterion for growth inhibition. As to `CN(CC(=O)O)NC(=O)C[C@H](N)Cc1csc(N)n1`, the MIC in [1], in [2], in assay [3], in [4], in assay [5] and in [6] was > 256 µg/mL throughout. Also, the minimum inhibitory concentration (MIC) in assay [7] and in [8] was > 256 µg/mL throughout.

As for `CN(CC(=O)O)NC(=O)C[C@H](N)C1CCCNC1` (stereo partly specified), the MIC in assay [9] (setting [18]), in assay [10] (setting [19]), in assay [11] (setting [20]), in assay [12] (setting [21]), in assay [13] (setting [22]) and in assay [14] (setting [23]) was > 128 µg/mL in each case. Besides, the MIC in assay [15] (setting [24]) and in assay [16] was > 128 µg/mL in each case.

On to `CN(CC(=O)O)NC(=O)C[C@H](N)/C=C(/F)CN`, for which the MIC in assay [9] (setting [18]), in assay [10] (setting [19]), in assay [11] (setting [20]), in assay [12] (setting [21]), in assay [13] (setting [22]) and in assay [14] (setting [23]) was > 256 µg/mL each time. Further, the minimal inhibitory concentration (MIC) is > 256 µg/mL in assay [15] (setting [24]) and 256 µg/mL (≈ 1030 µM) in assay [16].

`CN(CC(=O)O)NC(=O)C[C@H](N)c1csc(N)n1`: the MIC in [1], in assay [2], in [3], in assay [4], in assay [5] and in assay [6] was > 256 µg/mL in each case. The MIC in assay [7] and in [8] was > 256 µg/mL each time.

A word on the ED50: it is the dose at which the effect has come halfway, by size or by number of responders. Regarding `CN(CC(=O)O)NC(=O)C[C@H](N)CCCN`, the minimum inhibitory concentration (MIC) is 4 µg/mL (≈ 17.2 µM) in [9] (setting [18]); 4 µg/mL (≈ 17.2 µM) in [10] (setting [19]); 64 µg/mL (≈ 276 µM) in [11] (setting [20]); 8 µg/mL (≈ 34.4 µM) in assay [12] (setting [21]); 64 µg/mL (≈ 276 µM) in assay [13] (setting [22]); 16 µg/mL (≈ 68.9 µM) in [14] (setting [23]). In addition, the figures for the MIC in assay [15] (setting [24]) and in assay [16] were 8 µg/mL (≈ 34.4 µM) and 64 µg/mL (≈ 276 µM), respectively. The same compound displayed an ED50 in assay [17] of 4.8 mg/kg.

For `CN(CC(=O)O)NC(=O)CC(N)C1CCC(N)CC1` (stereo unspecified), the MIC came to 32 µg/mL (≈ 117 µM) in assay [9] (setting [18]); 128 µg/mL (≈ 470 µM) in assay [10] (setting [19]); 128 µg/mL (≈ 470 µM) in [11] (setting [20]); 32 µg/mL (≈ 117 µM) in [12] (setting [21]); 256 µg/mL (≈ 940 µM) in assay [13] (setting [22]); 128 µg/mL (≈ 470 µM) in [14] (setting [23]). Further, the results for the MIC in assay [15] (setting [24]) and in assay [16] were 64 µg/mL (≈ 235 µM) and 128 µg/mL (≈ 470 µM), respectively.

For the compound `CN(CC(=O)O)NC(=O)C[C@H](N)/C=C(\F)CN`, the MIC in assay [9] (setting [18]), in assay [10] (setting [19]), in assay [11] (setting [20]), in [12] (setting [21]), in assay [13] (setting [22]) and in [14] (setting [23]) was > 256 µg/mL in each case. Moreover, the MIC in [15] (setting [24]) is > 256 µg/mL; in assay [16], 256 µg/mL (≈ 1030 µM).

Take `CN(CC(=O)O)NC(=O)CC1(N)CCC(N)CC1` (stereo unspecified): the MIC in [1], in assay [2], in [3], in assay [4], in [5] and in assay [6] was > 256 µg/mL each time. The MIC in [7] and in [8] was > 256 µg/mL in each case.

For the compound `CN(CC(=O)O)NC(=O)CC(N)C1CCCC(N)C1` (stereo unspecified), the MIC in assay [9] (setting [18]) is 64 µg/mL (≈ 235 µM); in assay [10] (setting [19]), 256 µg/mL (≈ 940 µM); in [11] (setting [20]), 256 µg/mL (≈ 940 µM); in assay [12] (setting [21]) it was 64 µg/mL (≈ 235 µM); in assay [13] (setting [22]), > 256 µg/mL; in assay [14] (setting [23]), 256 µg/mL (≈ 940 µM). Moreover, the MIC in assay [15] (setting [24]) and in assay [16] was 128 µg/mL (≈ 470 µM) in each case.

In the case of `CN(CC(=O)O)NC(=O)C[C@H](N)Cc1csc(CCNC(=O)OC(C)(C)C)n1`, the minimum inhibitory concentration (MIC) in assay [1], in assay [2], in assay [3], in [4], in [5] and in assay [6] was > 256 µg/mL in each case. Moreover, the MIC in [7] and in assay [8] was > 256 µg/mL each time.

Take `CN(CC(=O)O)NC(=O)C[C@H](N)CC1CC1N` (stereo partly specified): the minimum inhibitory concentration (MIC) was found to be 32 µg/mL (≈ 131 µM) in assay [9] (setting [18]); 128 µg/mL (≈ 524 µM) in assay [10] (setting [19]); 256 µg/mL (≈ 1050 µM) in assay [11] (setting [20]); 32 µg/mL (≈ 131 µM) in assay [12] (setting [21]); 256 µg/mL (≈ 1050 µM) in assay [13] (setting [22]); 64 µg/mL (≈ 262 µM) in [14] (setting [23]). The values for the MIC in [15] (setting [24]) and in [16] were 64 µg/mL (≈ 262 µM) and 128 µg/mL (≈ 524 µM), respectively.

In the case of `CN(CC(=O)O)NC(=O)C[C@H](N)Cc1csc(CNC(=O)OC(C)(C)C)n1`, the MIC in assay [1], in [2], in [3], in assay [4], in assay [5] and in [6] was > 256 µg/mL throughout. For the same compound, the MIC in assay [7] and in assay [8] was > 256 µg/mL throughout.

As to `CN(CC(=O)O)NC(=O)C[C@H](N)c1csc(CNC(=O)OC(C)(C)C)n1`, the MIC in [1], in assay [2], in assay [3], in assay [4], in [5] and in assay [6] was > 256 µg/mL in each case. In addition, the MIC in [7] and in assay [8] was > 256 µg/mL each time.

For the compound `CN(CC(=O)O)NC(=O)C[C@H](N)/C=C/CN`, the MIC in [9] (setting [18]), in assay [10] (setting [19]), in assay [11] (setting [20]), in assay [12] (setting [21]), in assay [13] (setting [22]) and in assay [14] (setting [23]) was > 256 µg/mL in each case. For the same compound, the figures for the MIC in [15] (setting [24]) and in assay [16] were > 256 µg/mL and 256 µg/mL (≈ 1110 µM), respectively.

With `CN(CC(=O)O)NC(=O)CC(N)[C@H]1CC[C@@H](N)C1` (stereo partly specified), the MIC in assay [9] (setting [18]) amounted to 64 µg/mL (≈ 248 µM); in [10] (setting [19]) it was 128 µg/mL (≈ 496 µM); in assay [11] (setting [20]) it was 128 µg/mL (≈ 496 µM); in [12] (setting [21]) it was 64 µg/mL (≈ 248 µM); in assay [13] (setting [22]), 256 µg/mL (≈ 991 µM); in [14] (setting [23]), 128 µg/mL (≈ 496 µM). Besides, the MIC in [15] (setting [24]) and in [16] was 128 µg/mL (≈ 496 µM) in each case.

Regarding `CN(CC(=O)O)NC(=O)C[C@H](N)C1CC1CN` (stereo partly specified), the MIC in assay [9] (setting [18]), in assay [10] (setting [19]), in assay [11] (setting [20]), in assay [12] (setting [21]), in assay [13] (setting [22]) and in assay [14] (setting [23]) was > 128 µg/mL throughout. In addition, the minimal inhibitory concentration (MIC) in assay [15] (setting [24]) was > 128 µg/mL.

Consider `CN(CC(=O)O)NC(=O)C[C@H](N)c1csc(CCNC(=O)OC(C)(C)C)n1`, for which the minimal inhibitory concentration (MIC) in [1], in assay [2], in assay [3], in assay [4], in [5] and in assay [6] was > 256 µg/mL throughout. Besides, the MIC in assay [7] and in [8] was > 256 µg/mL in each case.

As for `CN(CC(=O)O)NC(=O)C[C@H](N)C1CC1N` (stereo in doubt; 35e1), the minimum inhibitory concentration (MIC) in [9], in assay [10], in [11], in assay [12], in assay [13] and in [14] was >128 µg/mL throughout. In addition, the MIC in assay [15] was >128 µg/mL.

Turning to `CN(CC(=O)O)NC(=O)C[C@H](N)C1CC1N` (stereo in doubt; 35e2), the MIC in [9] (setting [18]), in [10] (setting [19]), in assay [11] (setting [20]), in assay [12] (setting [21]), in assay [13] (setting [22]) and in assay [14] (setting [23]) was 128 µg/mL (≈ 556 µM) throughout. Further, the MIC in [15] (setting [24]) amounted to 128 µg/mL (≈ 556 µM).

`CN(CC(=O)O)NC(=O)C[C@H](N)C[C@@H](O)CN` [NEGAMYCIN]: in assay [17], the median effective dose (ED50) is 5.1 mg/kg.
